ChEMBL document CHEMBL4138266, “Lysine Analogue of Polymyxin B as a Significant Opportunity for Photodynamic Antimicrobial Chemotherapy” (ACS Med Chem Lett, 2018)
Active and inactive are the calls of the source. No cut-off for these calls is given here.

Tests used:
[1] = system: Staphylococcus aureus; experiment: Photobactericidal activity against Staphylococcus aureus pretreated for 30 mins followed by compound wash out with subsequent irradiation with white light at 4.83 mW/cm2; type: functional, organism-based
Outline: (§1)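 Bacteria were pre-incubated with conjugate in 1X PBS (P. aeruginosa at 1 µM), then washed three times with PBS. They were irradiated with white LED light (4.83 mW/cm²; 7 J/cm² corresponds to 24 min) at 37 °C. Survival, as % of initial density, was plotted against cumulative light fluence.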

[2] = system: Pseudomonas aeruginosa; experiment: Photobactericidal activity against Pseudomonas aeruginosa pretreated for 30 mins followed by compound wash out with subsequent irradiation with white light at 4.83 mW/cm2; type: functional, organism-based; outline: as §1
[3] = system: Staphylococcus aureus; experiment: Photobactericidal activity against Staphylococcus aureus CIP76.25 irradiated with white light at 4.83 mW/cm2 for 20 hrs; type: functional; settings: CIP76.25, light or radiation study
Outline: (§2)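 Minimal bactericidal concentration (MBC) was determined in tryptic soy medium with log-phase bacteria at 37 °C. Plates were either kept in the dark or given 20 h of white light at 4.83 mW/cm². MBC was taken as the concentration killing 99.99% of bacteria, i.e. a 4-log reduction versus the untreated control.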

[4] = system: Pseudomonas aeruginosa; experiment: Photobactericidal activity against Pseudomonas aeruginosa CIP76110 irradiated with white light at 4.83 mW/cm2 for 20 hrs; type: functional; settings: CIP76110, light or radiation study; outline: as §2
[5] = system: Pseudomonas aeruginosa; experiment: Bactericidal activity against Pseudomonas aeruginosa CIP76110 incubated for 30 mins under dark conditions; type: organism-based; settings: 0.5 h; outline: as §2
[6] = system: Escherichia coli; experiment: Photobactericidal activity against Escherichia coli CIP54.8T irradiated with white light at 4.83 mW/cm2 for 20 hrs; type: functional; settings: light or radiation study; outline: as §2
[7] = system: Escherichia coli; experiment: Bactericidal activity against Escherichia coli CIP54.8T incubated for 30 mins under dark conditions; type: organism-based; settings: 0.5 h; outline: as §2
[8] = system: Escherichia coli; experiment: Photobactericidal activity against Escherichia coli pretreated for 30 mins followed by compound wash out with subsequent irradiation with white light at 4.83 mW/cm2; type: functional, organism-based; outline: as §1
[9] = system: Pseudomonas aeruginosa; experiment: Photobactericidal activity against Pseudomonas aeruginosa assessed as PI-positive and PS-positive cell population at 1 uM incubated for 30 mins followed by 1 washing by propidium iodide staining based flow cytometry; type: functional
Outline: (§3)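 Bacteria were incubated with 1 µM conjugate for 30 min at 37 °C, washed with saline, then stained with propidium iodide (0.01 mg/mL) to assess viability. Samples were analysed by flow cytometry. Q1 is the PI-positive (permeable membrane) population; Q2 is double positive for PI and photosensitizer fluorescence.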

[10] = system: Pseudomonas aeruginosa; experiment: Photobactericidal activity against Pseudomonas aeruginosa assessed as live bacterial cells with membrane integrity loss at 1 uM incubated for 30 mins followed by 1 washing by propidium iodide staining based flow cytometry; type: functional; outline: as §3
[11] = system: Staphylococcus aureus; experiment: Photobactericidal activity against Staphylococcus aureus at 1 uM after 30 mins by confocal laser scanning microscopy; type: functional, organism-based
Outline: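 S. aureus inoculum was suspended in 1 µM conjugate for 30 min at 37 °C, washed three times with PBS, and imaged by confocal laser scanning microscopy at 100X to visualise bacteria-associated fluorescence.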

[12] = system: NHDF; experiment: Cytotoxicity against human NHDF cells assessed as reduction in cell viability at 5 to 5000 nM irradiated with white light at 4.83 mW/cm2 for 2 hrs measured after 24 hrs by MTT assay; type: cell-based; settings: 5 µM
[13] = system: NHDF; experiment: Cytotoxicity against human NHDF cells assessed as reduction in cell viability at 5 to 5000 nM incubated under dark conditions for 2 hrs measured after 24 hrs by MTT assay; type: cell-based; settings: 5 µM
[14] = system: Staphylococcus aureus; experiment: Photobactericidal activity against Staphylococcus aureus assessed as dead bacteria with permeable membrane at 1 uM incubated for 30 mins followed by 1 washing by propidium iodide staining based flow cytometry; type: functional; outline: as §3
[15] = system: Staphylococcus aureus; experiment: Photobactericidal activity against Staphylococcus aureus at 10 uM pretreated for 30 mins followed by compound wash out with subsequent irradiation with white light at 4.83 mW/cm2; type: functional, organism-based; outline: as §1
[16] = system: Escherichia coli; experiment: Photobactericidal activity against Escherichia coli at 10 uM pretreated for 30 mins followed by compound wash out with subsequent irradiation with white light at 4.83 mW/cm2; type: functional, organism-based; outline: as §1
[17] = system: Pseudomonas aeruginosa; experiment: Photobactericidal activity against Pseudomonas aeruginosa at 1 uM pretreated for 30 mins followed by compound wash out with subsequent irradiation with white light at 4.83 mW/cm2; type: functional, organism-based; outline: as §1
[18] = system: Staphylococcus aureus; experiment: Photobactericidal activity against Staphylococcus aureus assessed as PI-positive and PS-positive cell population at 1 uM incubated for 30 mins followed by 1 washing by propidium iodide staining based flow cytometry; type: functional; outline: as §3
[19] = system: Staphylococcus aureus; experiment: Photobactericidal activity against Staphylococcus aureus assessed as live bacterial population at 1 uM incubated for 30 mins followed by 1 washing by propidium iodide staining based flow cytometry; type: functional; outline: as §3
[20] = system: Staphylococcus aureus; experiment: Photobactericidal activity against Staphylococcus aureus assessed as live bacterial cells with membrane integrity loss at 1 uM incubated for 30 mins followed by 1 washing by propidium iodide staining based flow cytometry; type: functional; outline: as §3
[21] = system: Pseudomonas aeruginosa; experiment: Photobactericidal activity against Pseudomonas aeruginosa assessed as dead bacteria with permeable membrane at 1 uM incubated for 30 mins followed by 1 washing by propidium iodide staining based flow cytometry; type: functional; outline: as §3
[22] = system: Pseudomonas aeruginosa; experiment: Photobactericidal activity against Pseudomonas aeruginosa assessed as live bacterial population at 1 uM incubated for 30 mins followed by 1 washing by propidium iodide staining based flow cytometry; type: functional; outline: as §3
[23] = system: Escherichia coli; experiment: Photobactericidal activity against Escherichia coli assessed as dead bacteria with permeable membrane at 1 uM incubated for 30 mins followed by 1 washing by propidium iodide staining based flow cytometry; type: functional; outline: as §3
[24] = system: Escherichia coli; experiment: Photobactericidal activity against Escherichia coli assessed as PI-positive and PS-positive cell population at 1 uM incubated for 30 mins followed by 1 washing by propidium iodide staining based flow cytometry; type: functional; outline: as §3
[25] = system: Escherichia coli; experiment: Photobactericidal activity against Escherichia coli assessed as live bacterial population at 1 uM incubated for 30 mins followed by 1 washing by propidium iodide staining based flow cytometry; type: functional; outline: as §3
[26] = system: Escherichia coli; experiment: Photobactericidal activity against Escherichia coli assessed as live bacterial cells with membrane integrity loss at 1 uM incubated for 30 mins followed by 1 washing by propidium iodide staining based flow cytometry; type: functional; outline: as §3
[27] = system: Staphylococcus aureus; experiment: Photobactericidal activity against Staphylococcus aureus assessed as dead bacteria with permeable membrane at 1 uM incubated for 30 mins followed by 3 washings by propidium iodide staining based flow cytometry; type: functional; outline: as §3
[28] = system: Staphylococcus aureus; experiment: Photobactericidal activity against Staphylococcus aureus assessed as PI-positive and PS-positive cell population at 1 uM incubated for 30 mins followed by 3 washings by propidium iodide staining based flow cytometry; type: functional; outline: as §3
[29] = system: Staphylococcus aureus; experiment: Photobactericidal activity against Staphylococcus aureus assessed as live bacterial population at 1 uM incubated for 30 mins followed by 3 washings by propidium iodide staining based flow cytometry; type: functional; outline: as §3
[30] = system: Staphylococcus aureus; experiment: Photobactericidal activity against Staphylococcus aureus assessed as live bacterial cells with membrane integrity loss at 1 uM incubated for 30 mins followed by 3 washings by propidium iodide staining based flow cytometry; type: functional; outline: as §3
[31] = system: Pseudomonas aeruginosa; experiment: Photobactericidal activity against Pseudomonas aeruginosa assessed as dead bacteria with permeable membrane at 1 uM incubated for 30 mins followed by 3 washings by propidium iodide staining based flow cytometry; type: functional; outline: as §3
[32] = system: Pseudomonas aeruginosa; experiment: Photobactericidal activity against Pseudomonas aeruginosa assessed as PI-positive and PS-positive cell population at 1 uM incubated for 30 mins followed by 3 washings by propidium iodide staining based flow cytometry; type: functional; outline: as §3
[33] = system: Pseudomonas aeruginosa; experiment: Photobactericidal activity against Pseudomonas aeruginosa assessed as live bacterial population at 1 uM incubated for 30 mins followed by 3 washings by propidium iodide staining based flow cytometry; type: functional; outline: as §3
[34] = system: Pseudomonas aeruginosa; experiment: Photobactericidal activity against Pseudomonas aeruginosa assessed as live bacterial cells with membrane integrity loss at 1 uM incubated for 30 mins followed by 3 washings by propidium iodide staining based flow cytometry; type: functional; outline: as §3
[35] = system: Escherichia coli; experiment: Photobactericidal activity against Escherichia coli assessed as dead bacteria with permeable membrane at 1 uM incubated for 30 mins followed by 3 washings by propidium iodide staining based flow cytometry; type: functional; outline: as §3
[36] = system: Escherichia coli; experiment: Photobactericidal activity against Escherichia coli assessed as PI-positive and PS-positive cell population at 1 uM incubated for 30 mins followed by 3 washings by propidium iodide staining based flow cytometry; type: functional; outline: as §3
[37] = system: Escherichia coli; experiment: Photobactericidal activity against Escherichia coli assessed as live bacterial population at 1 uM incubated for 30 mins followed by 3 washings by propidium iodide staining based flow cytometry; type: functional; outline: as §3
[38] = system: Escherichia coli; experiment: Photobactericidal activity against Escherichia coli assessed as live bacterial cells with membrane integrity loss at 1 uM incubated for 30 mins followed by 3 washings by propidium iodide staining based flow cytometry; type: functional; outline: as §3

With `CCCCCCCC(=O)N[C@@H](CSC1CC(=O)N(CCCCCC(=O)Nc2ccc(-c3c4nc(c(-c5cc[n+](C)cc5)c5ccc([nH]5)c(-c5cc[n+](C)cc5)c5nc(c(-c6cc[n+](C)cc6)c6ccc3[nH]6)C=C5)C=C4)cc2)C1=O)C(=O)N[C@H](C(=O)N[C@@H](CCN)C(=O)N[C@H]1CCNC(=O)[C@H]([C@@H](C)O)NC(=O)[C@H](CCN)NC(=O)[C@H](CCN)NC(=O)[C@H](CC(C)C)NC(=O)[C@@H](Cc2ccccc2)NC(=O)[C@H](CCN)NC1=O)[C@@H](C)O.[I-].[I-].[I-]` (stereo partly drawn) the Activity [1] was “Active”, the Activity [2] was “Active” and the MBC [3] was 0.8 µM. The MBC [4] was 2.5 µM, the MBC [5] was 10 µM and the MBC [6] was 0.5 µM. The MBC [7] was 1.2 to 5 µM, the Activity [8] was “Active” and the Activity [9] was 80%. The Activity [10] was 80%, the Activity [11] was “Active” and the Activity [12] was “Non-Toxic”. For the same compound, the Activity [13] was “Non-Toxic”.

In the case of `CCCCCCCC(=O)N[C@@H](CSC1CC(=O)N(CCCCCC(=O)Nc2ccc(-c3c4nc(c(-c5cc[n+](C)cc5)c5ccc([nH]5)c(-c5cc[n+](C)cc5)c5nc(c(-c6cc[n+](C)cc6)c6ccc3[nH]6)C=C5)C=C4)cc2)C1=O)C(=O)N[C@H](C(=O)N[C@@H](CCCCN)C(=O)N[C@H]1CCNC(=O)[C@H]([C@@H](C)O)NC(=O)[C@H](CCCCN)NC(=O)[C@H](CCCCN)NC(=O)[C@H](CC(C)C)NC(=O)[C@@H](Cc2ccccc2)NC(=O)[C@H](CCCCN)NC1=O)[C@@H](C)O.[I-].[I-].[I-]` (stereo partly drawn), the Activity [14] is reported as 1.6%, the MBC [3] is reported as 1.2 µM and the MBC [4] is reported as 8 µM. The MBC [5] was > 100 µM, the MBC [6] was 0.8 µM and the MBC [7] was 25 µM. For the same compound, the Activity [15] was “Active”, the Activity [16] was “Active” and the Activity [17] was “Active”. It also gave an Activity [18] of 3.2%, an Activity [19] of 75.6% and an Activity [20] of 19.7%. It also gave an Activity [21] of 19.3%, an Activity [9] of 43.1% and an Activity [22] of 34.6%. It also gave an Activity [10] of 3%, an Activity [23] of 1.8% and an Activity [24] of 14%. It also gave an Activity [25] of 69.7%, an Activity [26] of 14.6% and an Activity [27] of 4.4%. It also gave an Activity [28] of 5.8%, an Activity [29] of 70.8% and an Activity [30] of 19%. It also gave an Activity [31] of 37.7%, an Activity [32] of 28.9% and an Activity [33] of 31.6%. For the same compound, the Activity [34] was 1.9%, the Activity [35] was 5.2% and the Activity [36] was 22.8%. For the same compound, the Activity [37] was 62.5%, the Activity [38] was 9.6% and the Activity [11] was “Active”. For the same compound, the Activity [12] was “Non-Toxic” and the Activity [13] was “Non-Toxic”.
